Results pooled from the literature.
Each line is one published result; the experiments were not run side by side.
PIK3CG: Phosphatidylinositol 4,5-bisphosphate 3-kinase catalytic subunit gamma isoform (PIK3CG, Homo sapiens, UniProt P48736)
ADRA2B: Alpha-2B adrenergic receptor (ADRA2B, Homo sapiens, UniProt P18089)

| Structure (SMILES) | target | test | setting | measurement | result |
| --- | --- | --- | --- | --- | --- |
| Cc1cccc(N=C2C(=O)N(Cc3ccccc3)c3ccccc32)c1 | PIK3CG | enzyme activity, inhibitor, ADP detection |  | IC50 | 0.45 nM |
| Cc1cc(Oc2ncccc2CN2CCN(c3ccc(Cl)cc3)CC2)ccc1-c1c(C)c(=O)[nH]c(=O)n1C | ADRA2B | ligand displacement, radioligand |  | Ki | 338 nM |
| CC(C)C[C@H](NC(=O)[C@H](CC(C)C)NC(=O)[C@H](Cc1c[nH]c2ccccc12)NC(=O)[C@H](CCC(N)=O)NC(=O)[C@@H](NC(=O)[C@H](Cc1ccccc1)NC(=O)[C@H](CC(=O)O)NC(=O)[C@H](CCC(N)=O)NC(=O)[C@H](C)NC(=O)[C@H](C)NC(=O)[C@H](CCCNC(=N)N)NC(=O)[C@H](CCC(=O)O)NC(=O)[C@H](CC(=O)O)NC(=O)[C@H](CC(C)C)NC(=O)[C@H](Cc1ccc(O)cc1)NC(=O)[C@H](CCCCN)NC(=O)[C@H](CO)NC(=O)[C@H](Cc1ccc(O)cc1)NC(=O)[C@H](CC(=O)O)NC(=O)[C@H](CO)NC(=O)[C@@H](NC(=O)[C@H](Cc1ccccc1)NC(=O)[C@@H](NC(=O)CNC(=O)[C@H](CCC(N)=O)NC(=O)C(C)(C)NC(=O)[C@@H](N)Cc1c[nH]cn1)[C@@H](C)O)[C@@H](C)O)C(C)C)C(=O)N[C@@H](CC(=O)O)C(=O)NCC(=O)NCC(=O)N1CCC[C@H]1C(=O)N[C@@H](CO)C(=O)N[C@@H](CC(C)C)C(=O)N[C@@H](CCCNC(=N)N)C(=O)N[C@@H](Cc1c[nH]cn1)C(=O)N[C@@H](Cc1ccc(O)cc1)C(=O)N[C@@H](CC(C)C)C(=O)N[C@@H](CC(N)=O)C(=O)N[C@@H](CC(C)C)C(=O)N[C@H](C(=O)N[C@H](C(=O)N[C@@H](CCCNC(=N)N)C(=O)N[C@@H](CCC(N)=O)C(=O)N[C@@H](CCCNC(=N)N)C(=O)N[C@@H](Cc1ccc(O)cc1)C(N)=O)[C@@H](C)O)C(C)C | Glucagon receptor (GCGR, Homo sapiens, UniProt P47871) | reporter gene, agonist, luciferase |  | EC50 | 0.12 nM |
| Nc1ncnc2c1ncn2C1CCCC1 | Inositol-tetrakisphosphate 1-kinase (Homo sapiens, UniProt Q13572) | binding, ITC | pH 7.2 | Kd | 52 nM |
| CCC(C(=O)N1C(=O)C(=Nc2ccc(Cl)cc2Br)c2ccccc21)c1ccccc1 (stereo not drawn) | PIK3CG | enzyme activity, inhibitor, ADP detection |  | IC50 | 28.3 nM |
| Cc1cc(Oc2ncccc2CN2CCN(c3ccccn3)CC2)ccc1-c1c(C)c(=O)[nH]c(=O)n1C | ADRA2B | ligand displacement, radioligand |  | Ki | 267 nM |
| Cc1cccc(N=C2C(=O)Nc3ccccc32)c1 | PIK3CG | enzyme activity, inhibitor, ADP detection |  | IC50 | 20.4 nM |
| NC(=O)C1CN(C(=O)CCl)c2ccccc2O1 (stereo not drawn) | Creatine kinase U-type, mitochondrial (CKMT1A, Homo sapiens, UniProt P12532) | binding, MST |  | Kd | 13000 nM |
| COc1cc(-c2noc(C3CNc4cnn(C)c4C3)n2)cc(Cl)c1OC (stereo not drawn) | FBXW7 (Homo sapiens, UniProt Q969H0) | binding, SPR |  | Kd | > 87000 nM |
| Cc1cc(Oc2ncccc2CN2CCN(c3ccccc3Br)CC2)ccc1-c1c(C)c(=O)[nH]c(=O)n1C | ADRA2B | ligand displacement, radioligand |  | Ki | 49.6 nM |
| Cc1ccc(CN2C(=O)C(=Nc3cccc(C)c3)c3ccccc32)cc1 | PIK3CG | enzyme activity, inhibitor, ADP detection |  | IC50 | 0.98 nM |
| NC(=O)C1=CN([C@@H]2O[C@H](COP(=O)(O)OP(=O)(O)OC[C@H]3O[C@@H](n4cnc5c(N)ncnc54)[C@H](OP(=O)(O)O)[C@@H]3O)[C@@H](O)[C@H]2O)C=CC1 | MECR (Homo sapiens, UniProt Q9BV79) | binding, ITC |  | Kd | 956 nM |
